Article PMC9200148 (The Journal of Infectious Diseases, 2020)
Several values for one entry are separate records, joined by “and”; a condition that tells them apart may be missing. Equal values may be shown once.

Columns and labels:
RSV = conditions: cited from earlier work
RSV-A Memphis 37b [1] = assay: RSV challenge study: viral load in nasal wash by RT-qPCR; assay type: in vivo, human; conditions: for AUC VL from baseline through day 12 / Reduction in AUC VL vs placebo: 5 mg BID nebulized; for AUC VL from baseline through day 12 / Peak VL / Time to nondetectability (or <1 log) of RSV RNA / VL at 2.5 d (peak at placebo) after first dose / VL slope: baseline to 24 h after first dose / VL slope: baseline to 48 h after first dose: LS mean (SD)
Method in brief: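 Nasal washes collected twice daily were assayed for RSV RNA by RT-qPCR (Simplexa) and expressed as log10 PFUe/mL. ITT-I was defined as PCR-positive just before dosing, or positive on at least two later occasions. Nebulized 5 mg or placebo was given every 12 h for 5 days, starting about 12 h after detection or on day 6. Viral load AUC, peak and time to nondetectability were analysed by a mixed-effects model and t test.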

[2] = RSV challenge study: safety; assay type: in vivo, human
Method in brief: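 This was a randomized, single-blind, placebo-controlled study in healthy adults inoculated intranasally on day 0 and held in quarantine for 15 days. They received 5 mg or placebo by nebulizer and facemask every 12 h for 5 days. The ITT population comprised those inoculated who received at least one dose. Adverse events (counted as subjects reporting them), laboratory values, vital signs, ECG and spirometry were recorded through day 28 (±3 days).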

[3] = Plasma pharmacokinetics after repeated nebulized dosing; assay type: in vivo, human
Method in brief: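 Healthy adults aged 18–55 received 5 mg nebulized by facemask every 12 h for 5 days (10 doses), with the first dose either in the morning (schedule A) or the evening (schedule B). Serial plasma samples were assayed by LC–MS/MS after liquid–liquid extraction, using a D4-labelled internal standard (LLOQ 0.1 ng/mL; range 0.1–100 ng/mL). Tmax was timed from the end of inhalation, and values are geometric means of both schedules.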

RSV-A Memphis 37b [4] = assay: RSV challenge study: symptom score and mucous weight; assay type: in vivo, human; conditions: for AUC of mucous weight from baseline through day 12 / AUC of symptom score from baseline through day 12: LS mean (SD)
Method in brief: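 Volunteers with low serum neutralizing titres were challenged with RSV-A Memphis 37b. Dosing with 5 mg or placebo by nebulizer every 12 h for 5 days began about 12 h after RT-qPCR detection or on the morning of day 6, whichever came first. Symptoms were self-recorded in diaries three times daily, and mucus was weighed daily from used facial tissues. AUCs were computed and group means compared by t test in the ITT-I population.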

## CS(=O)(=O)CCCn1c(Cn2c(=O)n(CC(F)(F)F)c3ccncc32)cc2cc(Cl)ccc21 [JNJ-53718678]
RSV
  AUC reduction of viral load in RSV challenge study: 41%–53%

## Cc1cnc(N2CC3(CCOCC3)C2)c(C(=O)Nc2ccc(C(=O)N3CCc4cc(C(=O)Nc5c(C)cccc5F)sc4-c4ccccc43)cc2)c1 [PC786, N-(2-fluoro-6-methylphenyl)-6-(4-(5-methyl-2-(7-oxa-2-azaspiro [3.5]nonan-2-yl)nicotinamido)benzoyl)-5,6-dihydro-4H-benzo[b]thieno[2,3-d]azepine-2-carboxamide]
RSV-A Memphis 37b [1]; ITT-I (n = 22)
  AUC VL from baseline through day 12: 274.1 log10 PFUe/mL × h and 274.1 (234.42) log10 PFUe/mL × h
RSV-A Memphis 37b [1]; ITT-I
  Reduction in AUC VL vs placebo: 32.57%
  Peak VL: 3.4 (1.76) log10 PFUe/mL
  Time to nondetectability (or <1 log) of RSV RNA: 4.6 (3.75) d
  VL at 2.5 d (peak at placebo) after first dose: 2.0 (1.82) log10 PFUe/mL
  VL slope: baseline to 24 h after first dose: 0.8 (1.89) log10 PFUe/mL/24 h
  VL slope: baseline to 48 h after first dose: 0.6 (1.52) log10 PFUe/mL/48 h
RSV-A Memphis 37b [1]; ITT-IS (n = 19, post hoc)
  AUC VL from baseline through day 12: 325.8 (199.19) log10 PFUe/mL × h
RSV-A Memphis 37b [1]; ITT-IS
  Reduction in AUC VL vs placebo: 34% and 34.25%
  Peak VL: 3.7 (1.30) log10 PFUe/mL
  Time to nondetectability (or <1 log) of RSV RNA: 4.9 (4.13) d
  VL at 2.5 d (peak at placebo) after first dose: 2.3 (1.66) log10 PFUe/mL
  VL slope: baseline to 24 h after first dose: 0.7 (1.50) log10 PFUe/mL/24 h
  VL slope: baseline to 48 h after first dose: 0.6 (1.45) log10 PFUe/mL/48 h
[2]; ITT (n = 28), 5 mg BID
  Conjunctivitis attributed to study drug, subjects: 0 No. (%)
  FEV1 decreased attributed to study drug, subjects: 0 No. (%)
  Headache attributed to study drug, events: 1 No. of Events
  Headache attributed to study drug, subjects: 1 (3.6) No. (%)
  No. of subjects with AEs attributed to study drug: 1 (3.6) No. (%)
  Photophobia attributed to study drug, subjects: 0 No. (%)
[2]; ITT (n = 28), 5 mg BID, first dose to day 28
  No. of subjects with AEs (TEAEs): 12 No. (%) and 12 (42.9) No. (%)
[2]; nebulized 5 mg BID for 5 days
  Serious adverse events, deaths, other significant AEs: no serious adverse events
[2]; nebulized 5 mg BID for 5 days, healthy subjects inoculated with RSV
  Tolerability: well tolerated
[3]; 5 mg BID
  Time at which steady state was reached: ≤ 4 days
[3]; human, inhaled, 5 mg
  AUC: 11.7 ng·h/mL
[3]; human, inhaled, 5 mg, Mean plasma Cmax, 5 mg BID nebulized
  Cmax: 1.5 ng/mL
[3]; human, inhaled, 5 mg, t½, apparent terminal half-life, geometric mean (CV%)
  half-life: 726 min
[3]; repeated 5 mg BID, median (range), after end of inhalation
  Tmax: 0.542 (0.383–2.08) h
RSV-A Memphis 37b [4]; ITT-I
  AUC of mucous weight from baseline through day 12: 11.8 (22.99) g × No. of days
  AUC of symptom score from baseline through day 12: 192.3 (244.97) score × h
RSV-A Memphis 37b [4]; ITT-I, P = .1095
  Mean AUC of mucous weight lower than placebo: 38%
RSV-A Memphis 37b [4]; ITT-I, not statistically significant
  AUC of total symptom score lower than placebo: 29%
RSV-A Memphis 37b [4]; ITT-IS
  AUC of mucous weight from baseline through day 12: 12.7 (24.69) g × No. of days
  AUC of symptom score from baseline through day 12: 221.2 (252.05) score × h
RSV-A Memphis 37b [4]; ITT-IS, P = .0126
  Reduction of mean AUC of mucous weight vs placebo: 46%
